Here are results for 26 molecules from ChEMBL document CHEMBL1145069, “Stereospecific synthesis of 5-substituted 2-bisarylthiocyclopentane carboxylic acids as specific matrix metalloproteinase inhibitors” (J Med Chem, 2003).

Structures are written as SMILES. Where only a bound is given, the exact number is not on record here.

Data set [1] concerns the target 72 kDa type IV collagenase (Homo sapiens, UniProt P08253). The data set can be described thus: Inhibitory activity against matrix metalloprotease-2 (MMP2).
Data set [2] addresses Matrix metalloproteinase-9 (Homo sapiens, UniProt P14780). The data set can be described thus: Inhibitory activity against matrix metalloprotease-9 (MMP9).
In data set [3] the target is Collagenase 3 (Homo sapiens, UniProt P45452). Briefly: Inhibitory activity against matrix metalloprotease-13 (MMP13).
The target of data set [4] is Stromelysin-1 (Homo sapiens, UniProt P08254). The data set can be described thus: Inhibitory activity against matrix metalloprotease-3 (MMP3).
Sequence of Stromelysin-1 (P08254 whole entry): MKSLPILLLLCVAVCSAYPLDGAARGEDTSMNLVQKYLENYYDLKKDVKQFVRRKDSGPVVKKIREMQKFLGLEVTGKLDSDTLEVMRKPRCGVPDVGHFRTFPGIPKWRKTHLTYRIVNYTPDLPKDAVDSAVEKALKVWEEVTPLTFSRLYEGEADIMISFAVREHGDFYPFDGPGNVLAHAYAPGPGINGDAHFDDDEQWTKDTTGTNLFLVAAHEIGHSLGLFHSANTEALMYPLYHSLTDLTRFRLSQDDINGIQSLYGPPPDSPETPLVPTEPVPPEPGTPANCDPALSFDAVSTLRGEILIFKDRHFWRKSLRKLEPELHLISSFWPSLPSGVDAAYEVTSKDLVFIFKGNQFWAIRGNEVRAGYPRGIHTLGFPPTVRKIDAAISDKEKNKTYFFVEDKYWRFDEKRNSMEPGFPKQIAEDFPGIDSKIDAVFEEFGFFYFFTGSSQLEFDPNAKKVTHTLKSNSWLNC
For data set [5], the target named is T1, Interstitial collagenase (Homo sapiens, UniProt P03956).
T1 sequence (P03956 whole entry): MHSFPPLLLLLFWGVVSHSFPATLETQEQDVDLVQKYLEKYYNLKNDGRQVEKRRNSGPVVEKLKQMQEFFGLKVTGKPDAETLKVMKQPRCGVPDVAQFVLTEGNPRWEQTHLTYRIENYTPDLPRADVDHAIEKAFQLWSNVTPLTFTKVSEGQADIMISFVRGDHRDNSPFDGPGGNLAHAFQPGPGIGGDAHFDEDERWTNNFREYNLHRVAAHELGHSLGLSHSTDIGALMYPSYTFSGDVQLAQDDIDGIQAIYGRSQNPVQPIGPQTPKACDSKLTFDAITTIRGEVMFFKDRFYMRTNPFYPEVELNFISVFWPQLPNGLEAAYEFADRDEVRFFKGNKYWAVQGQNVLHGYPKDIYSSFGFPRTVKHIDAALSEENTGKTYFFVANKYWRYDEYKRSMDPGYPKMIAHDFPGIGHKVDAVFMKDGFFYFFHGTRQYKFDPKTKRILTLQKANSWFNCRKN
Briefly: Inhibitory activity against matrix metalloprotease-1 (MMP1).

For data set [6], the species on record is Homo sapiens. Briefly: In vitro absorption was measured in Caco-2 cell. It counts as ADME.
For data set [7], the species on record is Rattus norvegicus. Briefly: In vitro metabolic stability and first pass metabolism was evaluated in rat hepatic microsomes. The format is ADME, Liver.
Data set [8] is filed under the species Homo sapiens. The data set can be described thus: In vitro metabolic stability and first pass metabolism was evaluated in human hepatic microsomes. It counts as ADME, Liver.
Data set [9] relates to Mus musculus. Briefly: Tested for antitumor activity in mice against B16F10 melanoma measured as reduction in number of metastases at 100 mg/kg (ip). It counts as functional. In short, it runs like this: (§1)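 B16-F10 cells passaged in vitro, then 2×10^5 cells per mouse injected into the tail vein of B6D2F1 mice in PBS with 0.5% foetal calf serum. 7 mice per group. Dosing i.p. or p.o. 1 h before inoculation, then daily for 3 days (four doses). Lungs collected on day 11 and fixed in Bouin's fluid. Metastases per lung (total and ≥1 mm) given as % of control mean.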

Data set [10] concerns Mus musculus. Briefly: Tested for antitumor activity in mice against B16F10 melanoma measured as reduction in number of metastases at 200 mg/kg (ip). The format is functional. In short, it runs like this: as §1
For data set [11], the system named is Mus musculus. The data set can be described thus: Tested for antitumor activity in mice against B16F10 melanoma measured as reduction in number of metastases at 100 mg/kg (po). The format is functional. A digest of the protocol: as §1
In data set [12] the test system is Mus musculus. The data set can be described thus: Tested for antitumor activity in mice against B16F10 melanoma measured as reduction in number of metastases at 200 mg/kg (po). It counts as functional. A digest of the protocol: as §1

Sequence of 72 kDa type IV collagenase (P08253 whole entry): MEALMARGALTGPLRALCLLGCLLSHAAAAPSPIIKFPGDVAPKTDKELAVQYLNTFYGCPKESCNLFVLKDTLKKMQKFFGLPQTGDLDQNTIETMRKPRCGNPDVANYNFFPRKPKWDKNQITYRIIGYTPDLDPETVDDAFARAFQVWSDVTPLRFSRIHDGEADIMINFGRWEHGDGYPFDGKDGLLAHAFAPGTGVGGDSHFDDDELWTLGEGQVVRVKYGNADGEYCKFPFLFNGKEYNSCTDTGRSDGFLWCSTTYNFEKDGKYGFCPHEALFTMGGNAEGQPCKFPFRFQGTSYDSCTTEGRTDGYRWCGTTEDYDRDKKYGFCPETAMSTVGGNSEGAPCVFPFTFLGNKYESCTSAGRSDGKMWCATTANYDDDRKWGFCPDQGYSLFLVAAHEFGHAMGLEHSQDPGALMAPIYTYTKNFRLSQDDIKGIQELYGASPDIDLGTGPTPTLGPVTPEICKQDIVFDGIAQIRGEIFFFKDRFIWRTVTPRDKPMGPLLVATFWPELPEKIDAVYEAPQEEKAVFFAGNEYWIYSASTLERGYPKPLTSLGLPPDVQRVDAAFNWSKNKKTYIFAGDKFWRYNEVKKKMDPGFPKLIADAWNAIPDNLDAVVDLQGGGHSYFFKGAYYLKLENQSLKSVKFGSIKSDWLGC
Sequence of Matrix metalloproteinase-9 (P14780 whole entry): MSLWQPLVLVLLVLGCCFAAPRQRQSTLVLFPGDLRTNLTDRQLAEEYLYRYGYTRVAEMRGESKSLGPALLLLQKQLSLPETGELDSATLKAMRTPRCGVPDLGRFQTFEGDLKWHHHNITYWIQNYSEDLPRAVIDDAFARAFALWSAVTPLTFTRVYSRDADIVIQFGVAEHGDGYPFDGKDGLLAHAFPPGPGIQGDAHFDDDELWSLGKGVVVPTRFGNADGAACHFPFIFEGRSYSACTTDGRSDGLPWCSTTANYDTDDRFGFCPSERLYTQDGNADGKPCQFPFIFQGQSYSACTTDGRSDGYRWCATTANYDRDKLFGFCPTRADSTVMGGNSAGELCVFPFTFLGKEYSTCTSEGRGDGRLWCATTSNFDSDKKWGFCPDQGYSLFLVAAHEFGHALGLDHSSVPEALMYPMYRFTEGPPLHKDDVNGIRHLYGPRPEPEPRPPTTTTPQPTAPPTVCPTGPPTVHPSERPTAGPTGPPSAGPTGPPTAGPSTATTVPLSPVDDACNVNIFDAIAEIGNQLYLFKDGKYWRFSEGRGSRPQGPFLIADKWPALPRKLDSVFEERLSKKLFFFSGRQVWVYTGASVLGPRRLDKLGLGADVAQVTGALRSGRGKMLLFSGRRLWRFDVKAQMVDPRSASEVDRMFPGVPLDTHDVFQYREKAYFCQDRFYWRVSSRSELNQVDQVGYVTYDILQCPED

In the case of `CN1C(=O)N(C[C@H](C(=O)NO)[C@@H](CC2CCCC2)C(=O)N2CCCCC2)C(=O)C1(C)C`, the IC50 in [1] amounted to 154 nM; in data set [2], 58 nM.

In the case of `O=C(O)[C@H]1[C@H](CN2C(=O)c3ccccc3C2=O)CC[C@@H]1SCc1ccc(-c2ccccc2)cc1`, the 50% inhibitory concentration (IC50) in data set [1] is 2800 nM; in data set [2] it was 3800 nM; in data set [3], 15 nM; in [4] it was 3000 nM; in data set [5] it was greater than 100000 nM.

Regarding `O=C(O)[C@H]1[C@H](Cn2nnc3ccccc3c2=O)CC[C@@H]1Sc1ccc(-c2nc3ccccc3s2)cc1`, the IC50 in data set [1] was 829 nM; in data set [2], 661 nM; in data set [3], 417 nM; in data set [4] it was 8000 nM; in [5] it was greater than 1000 nM.

On to `O=C(O)[C@H]1[C@H](Cn2nnc3ccccc3c2=O)CC[C@@H]1Sc1ccc(-c2nccs2)cc1`, for which the IC50 in data set [1] was greater than 8000 nM; in [2] it was greater than 6000 nM; in data set [3], greater than 100000 nM; in data set [4], greater than 100000 nM; in data set [5], greater than 100000 nM.

For `O=C(O)[C@H]1[C@H](Cn2nnc3ccccc3c2=O)CC[C@@H]1Sc1ccc(-c2ccncc2)cc1`, the IC50 was 176 nM in data set [1]; 341 nM in data set [2]; 275 nM in data set [3]; 1200 nM in data set [4]; greater than 36000 nM in data set [5].

Regarding `O=C(O)[C@H]1[C@H](CN2C(=O)c3ccccc3S2(=O)=O)CC[C@@H]1Sc1ccc(-c2ccc(Cl)cc2)cc1`, the IC50 in data set [1] was found to be 13 nM; in data set [2], 35 nM; in data set [3], 80 nM; in data set [4], 474 nM; in data set [5] it was 2100 nM.

Consider `CC1(C)NC(=O)N(C[C@@H]2CC[C@H](Sc3ccc(-c4ccc(Cl)cc4)cc3)[C@H]2C(=O)O)C1=O`, for which the 50% inhibitory concentration (IC50) in [1] was 572 nM; in data set [2], 3300 nM; in data set [3], 3.1 nM; in data set [4], 9400 nM; in data set [5], 70000 nM.

Consider `O=C(O)[C@H]1[C@H](CN2C(=O)c3ccccc3C2=O)CC[C@@H]1SCCc1ccc(-c2ccccc2)cc1`, for which the half-inhibitory concentration (IC50) in data set [1] worked out at 46 nM; in data set [2] it was 12 nM; in [3], 162 nM; in data set [4], 26 nM; in [5], 45000 nM.

`O=C(O)[C@H]1[C@H](CN2C(=O)c3ccccc3C2=O)CC[C@@H]1Sc1ccc(-c2ccccc2)cc1`: the concentration for half-maximal inhibition (IC50) in [1] worked out at 24 nM; in data set [2], 76 nM; in data set [3], 66 nM; in data set [4] it was 278 nM; in data set [5], 93 nM.

Turning to `O=C(O)[C@H]1[C@H](CN2NNc3ccsc3C2=O)CC[C@@H]1Sc1ccc(-c2ccc(Cl)cc2)cc1`, the IC50 in data set [1] was found to be 20 nM; in data set [2], 62 nM; in data set [3] it was 133 nM; in [4], 216 nM; in data set [5], 4400 nM.

On to `O=C(O)[C@H]1[C@H](Cn2nc3n(c2=O)CCCCC3)CC[C@@H]1Sc1ccc(-c2ccc(Cl)cc2)cc1`, for which the IC50 is 1700 nM in [1]; 3800 nM in data set [2]; 5.1 nM in data set [3]; 18000 nM in [4]; greater than 10000 nM in data set [5].

Regarding `N#Cc1ccc(-c2ccc(S[C@H]3CC[C@@H](Cn4c(=O)nc5ccccn5c4=O)[C@@H]3C(=O)O)cc2)cc1`, the 50% inhibitory concentration (IC50) was 20 nM in [1]; 31 nM in data set [2]; 31 nM in data set [3]; 103 nM in data set [4]; greater than 1000 nM in data set [5].

With `O=C(O)[C@H]1[C@H](CN2C(=O)c3ccccc3C2=O)CC[C@@H]1S(=O)(=O)CCc1ccc(-c2ccc(Cl)cc2)cc1`, the IC50 in data set [1] was found to be 76 nM; in [2], 39 nM; in data set [3], 808 nM; in [4], 64 nM; in data set [5], 5400 nM. In data set [6], the Absorption was determined as 92%. Also, the MF turned out to be 58% in [7] and 91% in data set [8]. The No. of metastases is reported as 78 in data set [9] and 109 in data set [10].

Consider `O=C(O)[C@H]1[C@H](Cn2nnc3ccccc3c2=O)CC[C@@H]1S(=O)(=O)CCc1ccc(-c2ccc(Cl)cc2)cc1`, for which the 50% inhibitory concentration (IC50) in data set [1] was 383 nM; in data set [2], 132 nM; in [3], 2.8 nM; in data set [4] it was 253 nM; in [5], greater than 100000 nM.

In the case of `O=C(O)[C@H]1[C@H](Cn2nc3ccccn3c2=O)CC[C@@H]1Sc1ccc(-c2ccc(Cl)cc2)cc1`, the IC50 in data set [1] was found to be 25 nM; in [2], 37 nM; in [3], 32 nM; in data set [4], 184 nM; in [5] it was 10000 nM.

Take `CSc1ccc(-c2ccc(S[C@H]3CC[C@@H](Cn4nnc5ccccc5c4=O)[C@@H]3C(=O)O)cc2)cc1`: the IC50 in data set [1] was 5 nM; in [2] it was 4 nM; in [3], 13 nM; in data set [4], 21 nM; in data set [5], greater than 10000 nM.

Regarding `O=C(O)[C@H]1[C@H](CN2C(=O)c3ccccc3C2=O)CC[C@@H]1S(=O)(=O)CCc1ccc(-c2ccc(F)cc2)cc1`, the IC50 in data set [1] was found to be 76 nM; in data set [2] it was 47 nM; in data set [3] it was 296 nM; in [4] it was 316 nM.

`O=C(O)[C@H]1[C@H](Cn2c(=O)nc3ccccn3c2=O)CC[C@@H]1Sc1ccc(-c2ccc(Cl)cc2)cc1`: the IC50 in data set [1] is 9 nM; in [2], 30 nM; in data set [3], 27 nM; in [4] it was 134 nM; in [5] it was greater than 10000 nM.

Take `O=C(O)[C@H]1[C@H](Cn2nnc3ccccc3c2=O)CC[C@@H]1SCCc1ccc(-c2ccc(Cl)cc2)cc1`: the No. of metastases in [11] was found to be 65; in [12], 80; in data set [9], 51; in data set [10] it was 31. Further, the IC50 in data set [1] was 106 nM; in data set [2], 24 nM; in data set [3] it was 391 nM; in data set [4], 62 nM; in data set [5], greater than 70000 nM. The Absorption in data set [6] is reported as 91%. In addition, the results for the MF in data set [7] and in data set [8] were 76% and 63%, respectively.

Regarding `O=C(O)[C@H]1[C@H](Cn2nnc3ccccc3c2=O)CC[C@@H]1Sc1ccc(-c2c[nH]nn2)cc1`, the 50% inhibitory concentration (IC50) in data set [1], in data set [2], in [3], in data set [4] and in data set [5] was greater than 100000 nM in each case.

As to `O=C(O)[C@@H]1[C@@H](Cn2nnc3ccccc3c2=O)CC[C@H]1Sc1ccc(-c2ccc(Cl)cc2)cc1`, the IC50 in data set [1] came to 743 nM; in data set [2] it was 3000 nM; in data set [3], 1.9 nM; in [4], 5200 nM; in [5], 67000 nM.

Turning to `CSc1ccc(-c2ccc(S[C@H]3CC[C@@H](Cn4c(=O)nc5ccccn5c4=O)[C@@H]3C(=O)O)cc2)cc1`, the IC50 in data set [1] stood at 14 nM; in data set [2], 16 nM; in [3] it was 195 nM; in data set [4], 305 nM; in data set [5] it was 63000 nM.

For `O=C(O)[C@H]1[C@H](CN2NNc3nc[nH]c3C2=O)CC[C@@H]1Sc1ccc(-c2ccc(Cl)cc2)cc1`, the IC50 in data set [1] was found to be 130 nM; in [2], 642 nM; in data set [3], 682 nM; in [4] it was 21 nM; in data set [5], 6600 nM.

As to `O=C(O)[C@H]1[C@H](CN2C(=O)c3ccccc3C2=O)CC[C@@H]1SCCc1ccc(-c2ccc(Cl)cc2)cc1`, the No. of metastases in data set [11] is reported as 69; in data set [12], 64.5; in [9] it was 96; in data set [10] it was 43. In addition, the IC50 was 73 nM in [1]; 13 nM in data set [2]; 129 nM in data set [3]; 45 nM in data set [4]; 50000 nM in data set [5]. The Absorption in [6] is given as 94%. In addition, the figures for the MF in [7] and in data set [8] were 43% and 61%, respectively.

`N#Cc1ccc(-c2ccc(S[C@H]3CC[C@@H](Cn4nnc5ccccc5c4=O)[C@@H]3C(=O)O)cc2)cc1`: the half-inhibitory concentration (IC50) in data set [1] was 13 nM; in data set [2] it was 24 nM; in data set [3], 11 nM; in data set [4], 5 nM; in [5], greater than 10000 nM.

For the molecule `O=C(O)[C@H]1[C@H](Cn2nnc3ccccc3c2=O)CC[C@@H]1S(=O)(=O)c1ccc(-c2ccc(Cl)cc2)cc1`, the concentration for half-maximal inhibition (IC50) was 83 nM in data set [1]; 512 nM in data set [2]; 1.8 nM in data set [3]; 694 nM in [4]; greater than 100000 nM in [5].
